Hits are enriched below; roughly 4.7% of the tested compounds scored in any of these assays.
RGS4 act: RGS4 potentiation or activation | B-score at 10 µM | HEK293 M3R/inducible RGS4, carbachol calcium flux Fluo4; active compounds read low | 310,000 tested, 0.92% active | AID 463111;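 active means B-score of the integrated calcium signal more than 4 SD below the library mean, with starting fluorescence not abnormally high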;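 further: negative B-score means reduced calcium response which marks RGS4 activation or potentiation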
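System – HEK293 FlpIn-TREx cells, stable M3R, doxycycline-inducible RGS4 · Reagent – ECmax carbachol challenge · Times – compound preincubation 20 min at room temperature before agonist · Technique – Fluo4 fluorescence kinetic imaging of calcium · Measure – B score of integrated Fluo4 ratio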
KCC2 mod: modulates chloride dependent transport by human KCC2. Q9H2X9. 190,000 tested, 2.2% active. B-score of Tl+ flux slope (higher = more flux/activation; lower = inhibition) at 10 µM. KCC2 cells, thallium flux FluoZin-2 fluorescence;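 active means thallium flux slope and its plate-corrected score both differing from the plate sample mean at a set confidence after two filtering rounds, in either direction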;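 further: slope of fluorescence scaled to starting intensity during 10 to 20 s after thallium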
MrgX1 antagonist: human MrgX1 receptor antagonism, primary screen | Q96LB2 | MRGX1-HEK293 calcium flux, Fluo-4, BAM8-22 antagonism; active compounds read low | B-score at 10 µM | 310,000 tested, 1.3% active | AID 588676;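 active means calcium-response B-score plate-corrected more than 3 library SD below zero, starting fluorescence within 5 deviations, no agonist response on first addition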;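 further: peak minus trough fluorescence over baseline after final BAM8-22 challenge near maximal dose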
Target sequence (Q96LB2 whole entry, looked up): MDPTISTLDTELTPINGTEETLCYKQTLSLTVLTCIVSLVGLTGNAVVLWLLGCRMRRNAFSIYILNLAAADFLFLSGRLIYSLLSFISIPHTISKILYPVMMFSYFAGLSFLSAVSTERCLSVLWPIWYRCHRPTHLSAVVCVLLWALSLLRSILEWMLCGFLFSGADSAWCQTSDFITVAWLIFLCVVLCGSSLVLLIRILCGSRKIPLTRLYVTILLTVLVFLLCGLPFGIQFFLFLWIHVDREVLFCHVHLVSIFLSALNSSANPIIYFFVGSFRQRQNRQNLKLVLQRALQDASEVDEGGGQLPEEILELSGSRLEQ
RGS4 inh: human RGS4 inhibition. HEK293 M3R/RGS4 inducible, Fluo-4 calcium flux; active compounds read high; triggered by carbachol at its EC20. B-score at 10 µM. 310,000 tested, 0.45% active;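 active means B-score, a plate-corrected calcium signal, over three deviations above library mean, with baseline fluorescence within five deviations of library mean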;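 further: RGS4 expression induced by doxycycline in cells with stable M3 receptor; B-score is computed from the integrated fluorescence ratio over baseline after carbachol; higher B-score means a larger calcium signal and so more RGS4 inhibition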
MrgX1 allo act: human MrgX1 positive allosteric modulation, primary screen; B-score at 10 µM; Q96LB2; AID 588675; 310,000 tested, 0.63% active; MrgX1-HEK293, Fluo-4 calcium flux, FDSS; active compounds read high;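 active means plate-corrected calcium response at least 3 library SD above typical, normal starting fluorescence, not activating the receptor alone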;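 further: compound read alongside a low EC10 to EC30 dose of BAM8-22 agonist; peak minus trough fluorescence over baseline measured at the second addition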
MrgX1 ag: human MrgX1 receptor agonism, primary screen. 310,000 tested, 0.44% active. Q96LB2. B-score at 10 µM. MrgX1-HEK293 cells, Fluo-4 calcium fluorescence, agonist mode; active compounds read high;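 active means calcium response B-score plate-corrected fluorescence ratio at least 3 library SD, with starting fluorescence B-score inside 5 SD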
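Material: MrgX1-expressing HEK293 cells / Dosing: compound as first of three additions / Incubation: overnight seeding, then 1 h dark dye loading / Signal: Fluo-4 NW calcium fluorescence / Evaluation: B-scored fluorescence response ratio / Benchmarks: positive and negative control wells on each plate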
Numbers without * were called inactive; i = inactive; . = no result given; ! = not confirmed by another sample.

SMILES | RGS4 act | KCC2 mod | MrgX1 antagonist | RGS4 inh | MrgX1 allo act | MrgX1 ag
CCC(C)NCCCCOc1cc(C)cc(C(C)C)c1 (centres undefined) | -7.3* | 1.6 | i | i | i | i
CCCCCCCCCCCCCCCC[n+]1cccc(C(=O)N(CC)CC)c1 | -9.9* | 1.4 | i | i | i | i
CN=c1scc(-c2cccs2)n1/N=C/c1ccccc1O | i | -1.6 | i | i | 7.4* | i
CC(=O)c1ccc(OCCCC(=O)NC(C)c2ccc(S(N)(=O)=O)cc2)cc1 (centres undefined) | i | 2.1 | i | i | 6.6* | i
CSc1ccc(CN(C)Cc2cc(=O)oc3c(C)c(C)ccc23)cc1 | -7.2* | . | i | i | i | i
CCN(Cc1ccccc1)C(c1cccs1)c1nnnn1C1CCCCC1 (centres undefined) | i | 1.4 | i | i | i | i
CC(OC(=O)c1cc(=O)[nH]c2ccccc12)C(=O)NC1CCCCC1C (centres undefined) | i | . | i | i | i | i
CCOc1ccccc1NC(=O)c1csc(C)c1C | i | . | i | i | i | i
O=C(Nc1ccccc1)c1cccc(N2C(=O)C3C4CC(C(Br)C4Br)C3C2=O)c1 (centres undefined) | i | . | i | i | i | i
c1ccc(N2CCN(c3ncnc4sc5c(c34)CCC5)CC2)cc1 | i | 1.2 | i | i | i | i
O=C(CSc1cccc[n+]1[O-])c1cc2ccccc2o1 | i | 7.2* | i | i | i | i
C=CS(=O)(=O)c1ccc(Oc2ccc(S(=O)(=O)C=C)cc2)cc1 | i | -0.94 | i | 21* | i | 31*
CCc1nc(SCC(=O)N2CCCCCC2)c2c(=O)n(C)c(=O)n(C)c2n1 | -7.7* | . | i | i | i | i
O=C(O)c1cccc(-c2ccc(/C=c3/sc4nc5ccccc5n4c3=O)o2)c1 | i | -0.036 | -12* | i | i | i
COc1ccc(CNC(=O)CC2Sc3ccccc3NC2=O)cc1 (centres undefined) | i | -0.67 | i | i | i | i
CC(C)c1nn2c(N)c(/C=C3\C=Nc4ccccc43)c(=O)nc2s1 | i | -1.3 | i | i | 13* | i
Cc1ccc(O)c(C2=NNC(O)(C(F)(F)F)C2)c1 (centres undefined) | i | -1.1 | i | i | i | i
CCOC(=O)c1c2ccccc2[n+]([O-])n1[C@@H](C)C(N)=O | i | . | i | i | i | i
O=C(NC(=S)NNC(=O)c1ccccc1[N+](=O)[O-])c1ccccc1 | i | 0.47 | i | i | 9.7* | i
COc1cc(N2CCCC2)c(OC)cc1/C=C(/C#N)c1cccc(F)c1 | i | -0.88 | -11* | i | i | i
O=C(Nc1ccccc1)N(Cc1ccccc1)Cc1ccccc1 | i | 0.34 | i | i | i | i
COc1cc(/C=N/n2cnnc2)ccc1OS(=O)(=O)c1ccccc1[N+](=O)[O-] | i | 0.099 | -6.6* | i | i | i
FC(F)(F)c1cnc(NNC(=S)Nc2ccccc2Cl)c(Cl)c1 | i | 29* | i | i | i | i
O=C1NN(c2cccc(Br)c2)C(=O)/C1=C/c1cccs1 | i | 0.33 | i | i | i | 30*
CN1C(C(=O)Nc2ccc(OC(F)(F)F)cc2)=CC(c2ccc3c(c2)OCO3)=NS1(=O)=O | i | . | i | i | i | i
Cc1ccc(C(=O)N/N=C(/CC(=O)c2cccs2)C(F)(F)F)cc1 | i | 64* | i | i | i | i
O=C(CO/N=C/c1ccccc1OC(F)F)N1CCc2ccccc21 | i | -0.77 | i | i | i | i
CC12CC3CC(C)(C1)CC(C(=O)N1CCCC1)(C3)C2 | i | . | i | i | i | i
Cc1sc(NC(=O)C2CCCCC2C(=O)O)c(C(N)=O)c1-c1ccc(C(C)C)cc1 (centres undefined) | i | . | i | i | i | 54*
Cc1ccc(NS(=O)(=O)c2ccc(-n3cccn3)cc2)nc1 | i | . | i | i | i | i
